Data: ChEMBL document CHEMBL3797186, “Single Residue Substitutions That Confer Voltage-Gated Sodium Ion Channel Subtype Selectivity in the NaV1.7 Inhibitory Peptide GpTx-1” (J Med Chem, 2016)
Positions of bridges follow the written chain, without caps; N, C: chain ends. Non-standard residues stand in square brackets, D forms with d. Residues, ends and D or L forms follow the SMILES beside them. 1Nal = N[C@@H](Cc1cccc2ccccc12)C(=O)O

Tests used:
[1] = biological target: Sodium channel protein type 9 subunit alpha (Homo sapiens, UniProt Q15858); test: Inhibition of human Nav1.7 expressed in HEK293 cells assessed as inward peak current by ion-works quattro patch clamp electrophysiology method; format: cell-based
[2] = biological target: Sodium channel protein type 5 subunit alpha (Homo sapiens, UniProt Q14524); test: Inhibition of human Nav1.5 expressed in HEK293 cells assessed as inward peak current by ion-works quattro patch clamp electrophysiology method; format: cell-based
Method in brief: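 Stable HEK293 line expressing human NaV1.5, recorded by population patch clamp on the IonWorks Quattro.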

Chain of Sodium channel protein type 5 subunit alpha (Q14524 whole entry): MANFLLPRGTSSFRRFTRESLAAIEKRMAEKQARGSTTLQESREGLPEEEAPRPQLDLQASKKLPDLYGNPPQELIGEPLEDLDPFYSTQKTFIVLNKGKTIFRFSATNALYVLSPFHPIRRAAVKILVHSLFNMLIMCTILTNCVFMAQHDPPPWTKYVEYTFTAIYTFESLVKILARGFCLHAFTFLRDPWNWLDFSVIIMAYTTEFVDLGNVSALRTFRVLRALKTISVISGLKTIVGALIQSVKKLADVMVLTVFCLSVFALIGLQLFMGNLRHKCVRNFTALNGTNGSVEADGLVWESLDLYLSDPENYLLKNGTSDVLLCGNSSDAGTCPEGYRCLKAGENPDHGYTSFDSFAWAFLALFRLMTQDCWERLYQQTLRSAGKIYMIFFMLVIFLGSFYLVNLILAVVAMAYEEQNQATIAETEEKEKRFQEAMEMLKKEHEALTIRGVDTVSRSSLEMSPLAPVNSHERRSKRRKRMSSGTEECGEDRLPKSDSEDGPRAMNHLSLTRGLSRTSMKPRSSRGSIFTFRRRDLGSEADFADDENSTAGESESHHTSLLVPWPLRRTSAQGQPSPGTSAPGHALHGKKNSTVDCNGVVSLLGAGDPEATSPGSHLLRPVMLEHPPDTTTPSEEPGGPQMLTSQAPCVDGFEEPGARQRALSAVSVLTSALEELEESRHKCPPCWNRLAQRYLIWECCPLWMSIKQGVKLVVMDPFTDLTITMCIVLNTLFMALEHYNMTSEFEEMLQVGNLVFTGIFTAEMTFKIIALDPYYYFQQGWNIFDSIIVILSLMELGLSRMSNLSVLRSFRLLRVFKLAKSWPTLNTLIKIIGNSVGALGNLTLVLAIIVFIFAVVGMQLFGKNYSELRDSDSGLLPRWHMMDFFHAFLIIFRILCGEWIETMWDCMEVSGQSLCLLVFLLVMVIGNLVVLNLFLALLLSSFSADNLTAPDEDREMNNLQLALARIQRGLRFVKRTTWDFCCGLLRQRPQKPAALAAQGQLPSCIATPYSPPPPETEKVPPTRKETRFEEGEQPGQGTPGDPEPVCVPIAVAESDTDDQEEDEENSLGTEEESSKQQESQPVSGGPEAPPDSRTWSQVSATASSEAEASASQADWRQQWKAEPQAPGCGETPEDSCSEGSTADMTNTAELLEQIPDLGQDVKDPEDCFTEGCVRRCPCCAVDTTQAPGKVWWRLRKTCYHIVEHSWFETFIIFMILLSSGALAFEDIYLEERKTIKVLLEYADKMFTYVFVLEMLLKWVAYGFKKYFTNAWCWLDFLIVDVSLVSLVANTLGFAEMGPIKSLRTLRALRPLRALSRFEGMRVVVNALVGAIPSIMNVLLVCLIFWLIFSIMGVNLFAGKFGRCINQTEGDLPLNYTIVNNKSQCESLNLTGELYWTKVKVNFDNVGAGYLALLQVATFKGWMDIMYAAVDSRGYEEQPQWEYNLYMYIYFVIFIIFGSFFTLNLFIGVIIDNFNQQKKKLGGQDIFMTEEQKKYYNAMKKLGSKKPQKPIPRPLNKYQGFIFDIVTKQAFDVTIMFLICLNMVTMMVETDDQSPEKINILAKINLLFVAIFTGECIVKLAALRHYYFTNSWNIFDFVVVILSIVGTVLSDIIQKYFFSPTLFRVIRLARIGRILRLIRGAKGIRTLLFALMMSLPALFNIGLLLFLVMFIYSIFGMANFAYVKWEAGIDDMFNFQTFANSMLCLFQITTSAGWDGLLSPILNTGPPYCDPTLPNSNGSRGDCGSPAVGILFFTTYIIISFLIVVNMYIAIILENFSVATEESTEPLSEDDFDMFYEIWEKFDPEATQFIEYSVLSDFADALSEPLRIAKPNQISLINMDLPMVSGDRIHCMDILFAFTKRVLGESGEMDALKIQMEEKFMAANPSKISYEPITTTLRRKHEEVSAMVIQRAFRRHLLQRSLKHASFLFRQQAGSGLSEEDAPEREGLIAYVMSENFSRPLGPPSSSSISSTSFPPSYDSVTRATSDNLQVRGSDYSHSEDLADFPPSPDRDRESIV
Chain of Sodium channel protein type 9 subunit alpha (Q15858 whole entry): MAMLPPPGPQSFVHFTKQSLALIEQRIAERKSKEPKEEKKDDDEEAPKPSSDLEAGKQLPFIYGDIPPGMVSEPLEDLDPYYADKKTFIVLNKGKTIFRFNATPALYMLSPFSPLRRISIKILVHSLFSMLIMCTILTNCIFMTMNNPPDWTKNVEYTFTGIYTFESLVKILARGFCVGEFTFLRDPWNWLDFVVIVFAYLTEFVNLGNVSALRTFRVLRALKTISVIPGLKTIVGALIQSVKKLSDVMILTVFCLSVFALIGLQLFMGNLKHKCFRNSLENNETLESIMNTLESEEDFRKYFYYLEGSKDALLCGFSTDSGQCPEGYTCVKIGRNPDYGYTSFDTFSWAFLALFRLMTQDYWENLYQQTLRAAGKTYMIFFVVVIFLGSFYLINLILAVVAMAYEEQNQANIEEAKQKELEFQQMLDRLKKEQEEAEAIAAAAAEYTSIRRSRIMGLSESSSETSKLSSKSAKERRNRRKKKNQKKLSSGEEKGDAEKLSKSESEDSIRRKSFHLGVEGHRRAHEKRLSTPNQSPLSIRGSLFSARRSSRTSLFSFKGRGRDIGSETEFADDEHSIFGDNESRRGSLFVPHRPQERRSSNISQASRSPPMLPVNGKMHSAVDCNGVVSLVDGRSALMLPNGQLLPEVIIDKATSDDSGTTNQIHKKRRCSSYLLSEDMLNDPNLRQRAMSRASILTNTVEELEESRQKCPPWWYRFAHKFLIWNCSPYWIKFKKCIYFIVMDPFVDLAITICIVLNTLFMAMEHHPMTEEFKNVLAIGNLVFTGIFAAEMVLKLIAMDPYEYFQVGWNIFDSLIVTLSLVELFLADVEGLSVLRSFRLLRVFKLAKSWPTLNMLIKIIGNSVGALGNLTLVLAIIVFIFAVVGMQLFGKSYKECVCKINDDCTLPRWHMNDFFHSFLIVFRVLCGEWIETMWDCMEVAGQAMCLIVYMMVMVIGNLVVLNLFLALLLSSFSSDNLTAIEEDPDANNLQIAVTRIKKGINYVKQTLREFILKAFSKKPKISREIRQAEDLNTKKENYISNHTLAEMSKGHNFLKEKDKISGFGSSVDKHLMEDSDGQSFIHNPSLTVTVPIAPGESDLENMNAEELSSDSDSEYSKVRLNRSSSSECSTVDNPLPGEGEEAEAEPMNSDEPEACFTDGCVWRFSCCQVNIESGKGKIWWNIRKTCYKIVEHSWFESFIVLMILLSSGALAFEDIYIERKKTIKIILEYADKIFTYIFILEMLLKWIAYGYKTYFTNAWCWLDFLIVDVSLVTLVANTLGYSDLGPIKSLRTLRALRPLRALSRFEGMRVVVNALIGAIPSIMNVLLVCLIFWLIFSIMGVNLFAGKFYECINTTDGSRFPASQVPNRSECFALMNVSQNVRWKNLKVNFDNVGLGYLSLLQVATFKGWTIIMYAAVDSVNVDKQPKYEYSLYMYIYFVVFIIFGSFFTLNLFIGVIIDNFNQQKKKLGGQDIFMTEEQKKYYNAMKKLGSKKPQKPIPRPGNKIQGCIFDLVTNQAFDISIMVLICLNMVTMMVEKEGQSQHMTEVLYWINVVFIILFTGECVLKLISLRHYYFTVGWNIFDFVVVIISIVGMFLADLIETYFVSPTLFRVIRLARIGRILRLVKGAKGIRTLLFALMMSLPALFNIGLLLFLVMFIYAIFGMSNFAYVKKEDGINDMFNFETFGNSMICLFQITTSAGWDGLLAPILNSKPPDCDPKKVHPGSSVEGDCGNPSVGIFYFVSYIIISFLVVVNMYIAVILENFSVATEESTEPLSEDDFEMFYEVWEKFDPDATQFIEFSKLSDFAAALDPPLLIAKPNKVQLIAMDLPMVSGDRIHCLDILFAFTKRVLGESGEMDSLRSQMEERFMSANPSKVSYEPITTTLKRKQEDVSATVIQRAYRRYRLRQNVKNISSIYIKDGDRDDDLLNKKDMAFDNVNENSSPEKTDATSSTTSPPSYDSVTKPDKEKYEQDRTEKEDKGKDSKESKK

SMILES | IC50 [1] [nM] | IC50 [2] [nM]
CC[C@H](C)[C@@H]1NC(=O)[C@@H]2CSSC[C@@H]3NC(=O)[C@H](C(C)C)NC(=O)[C@H](CC(C)C)NC(=O)[C@H](CC(N)=O)NC(=O)[C@@H]4CCCN4C(=O)[C@H](CCCNC(=N)N)NC(=O)[C@H](CSSC[C@H](NC(=O)[C@@H](N)CC(=O)O)C(=O)N[C@@H](CC(C)C)C(=O)NCC(=O)N[C@@H](Cc4ccccc4)C(=O)N[C@@H](CCSC)C(=O)N[C@@H](CCCNC(=N)N)C(=O)N[C@@H](CCCCN)C(=O)N2)NC(=O)[C@H](CSSC[C@@H](C(=O)N[C@@H](CCCCN)C(=O)N[C@@H](Cc2ccc(O)cc2)C(=O)N[C@H](C(=O)N[C@@H](Cc2ccccc2)C(N)=O)C(C)C)NC(=O)[C@H](Cc2c[nH]c4ccccc24)NC(=O)[C@H](CCCCN)NC(=O)[C@H](Cc2cnc[nH]2)NC(=O)[C@H](CCC(=O)O)NC(=O)[C@H](CCCNC(=N)N)NC(=O)[C@H](CO)NC3=O)NC(=O)[C@H](CCCCN)NC(=O)[C@H](CC(=O)O)NC(=O)[C@H](CC(N)=O)NC(=O)[C@H](CC(=O)O)NC(=O)[C@@H]2CCCN2C1=O (H-DCLGFMRKCIPDNDKCCRPNLVCSREHKWCKYVF-NH2; disulfide 2-17, 9-23, 16-30) | 690 | > 5000
CC[C@H](C)[C@@H]1NC(=O)[C@@H]2CSSC[C@@H]3NC(=O)[C@H](C(C)C)NC(=O)[C@H](CC(C)C)NC(=O)[C@H](CC(N)=O)NC(=O)[C@@H]4CCCN4C(=O)[C@H](CCCNC(=N)N)NC(=O)[C@H](CSSC[C@H](NC(=O)[C@@H](N)CC(=O)O)C(=O)N[C@@H](CC(C)C)C(=O)NCC(=O)N[C@@H](Cc4ccccc4)C(=O)N[C@@H](CCSC)C(=O)N[C@@H](CCCNC(=N)N)C(=O)N[C@@H](CCCCN)C(=O)N2)NC(=O)[C@H](CSSC[C@@H](C(=O)N[C@@H](CCCCN)C(=O)N[C@@H](Cc2ccc(O)cc2)C(=O)N[C@H](C(=O)N[C@@H](Cc2ccccc2)C(N)=O)C(C)C)NC(=O)[C@H](Cc2c[nH]c4ccccc24)NC(=O)[C@H](CCCCN)NC(=O)[C@H](CCCNC(=N)N)NC(=O)[C@H]([C@@H](C)O)NC(=O)[C@H](CCCNC(=N)N)NC(=O)[C@H](CO)NC3=O)NC(=O)[C@H](CCCCN)NC(=O)[C@H](CC(=O)O)NC(=O)[C@H](CC(N)=O)NC(=O)[C@H](CC(=O)O)NC(=O)[C@@H]2CCCN2C1=O (H-DCLGFMRKCIPDNDKCCRPNLVCSRTRKWCKYVF-NH2; disulfide 2-17, 9-23, 16-30) | 450 | > 5000
CC[C@H](C)[C@@H]1NC(=O)[C@@H]2CSSC[C@@H]3NC(=O)[C@H](C(C)C)NC(=O)[C@H](CC(C)C)NC(=O)[C@H](CC(N)=O)NC(=O)[C@@H]4CCCN4C(=O)[C@H](CCCNC(=N)N)NC(=O)[C@H](CSSC[C@H](NC(=O)[C@@H](N)CC(=O)O)C(=O)N[C@@H](CC(C)C)C(=O)NCC(=O)N[C@@H](Cc4ccccc4)C(=O)N[C@@H](CCSC)C(=O)N[C@@H](CCCNC(=N)N)C(=O)N[C@@H](CCCCN)C(=O)N2)NC(=O)[C@H](CSSC[C@@H](C(=O)N[C@@H](CCCCN)C(N)=O)NC(=O)[C@H](Cc2c[nH]c4ccccc24)NC(=O)[C@H](CCCCN)NC(=O)[C@H](Cc2cnc[nH]2)NC(=O)[C@H]([C@@H](C)O)NC(=O)[C@H](CCCNC(=N)N)NC(=O)[C@H](CO)NC3=O)NC(=O)[C@H](CCCCN)NC(=O)[C@H](CC(=O)O)NC(=O)[C@H](CC(N)=O)NC(=O)[C@H](CC(=O)O)NC(=O)[C@@H]2CCCN2C1=O (H-DCLGFMRKCIPDNDKCCRPNLVCSRTHKWCK-NH2; disulfide 2-17, 9-23, 16-30) | > 5000 | > 5000
CC[C@H](C)[C@@H]1NC(=O)[C@@H]2CSSC[C@@H]3NC(=O)[C@H](C(C)C)NC(=O)[C@H](CC(C)C)NC(=O)[C@H](CC(N)=O)NC(=O)[C@@H]4CCCN4C(=O)[C@H](CCCNC(=N)N)NC(=O)[C@H](CSSC[C@H](NC(=O)[C@@H](N)CC(=O)O)C(=O)N[C@@H](CC(C)C)C(=O)NCC(=O)N[C@@H](Cc4ccccc4)C(=O)N[C@@H](CCSC)C(=O)N[C@@H](CCCNC(=N)N)C(=O)N[C@@H](CCCCN)C(=O)N2)NC(=O)[C@H](CSSC[C@@H](C(=O)N[C@@H](CCCCN)C(=O)N[C@@H](Cc2ccc(O)cc2)C(=O)N[C@H](C(=O)N[C@@H](Cc2ccccc2)C(=O)N[C@@H](CCCNC(=N)N)C(N)=O)C(C)C)NC(=O)[C@H](Cc2c[nH]c4ccccc24)NC(=O)[C@H](CCCCN)NC(=O)[C@H](Cc2cnc[nH]2)NC(=O)[C@H]([C@@H](C)O)NC(=O)[C@H](CCCNC(=N)N)NC(=O)[C@H](CO)NC3=O)NC(=O)[C@H](CCCCN)NC(=O)[C@H](CC(=O)O)NC(=O)[C@H](CC(N)=O)NC(=O)[C@H](CC(=O)O)NC(=O)[C@@H]2CCCN2C1=O | 130 | > 5000
CC[C@H](C)[C@@H]1NC(=O)[C@@H]2CSSC[C@@H]3NC(=O)[C@H](C(C)C)NC(=O)[C@H](CC(C)C)NC(=O)[C@H](CC(N)=O)NC(=O)[C@@H]4CCCN4C(=O)[C@H](CCCNC(=N)N)NC(=O)[C@H](CSSC[C@H](NC(=O)[C@@H](N)CC(=O)O)C(=O)N[C@@H](CC(C)C)C(=O)NCC(=O)N[C@@H](Cc4ccccc4)C(=O)N[C@@H](CCSC)C(=O)N[C@@H](CCCNC(=N)N)C(=O)N[C@@H](CCCCN)C(=O)N2)NC(=O)[C@H](CSSC[C@@H](C(=O)N[C@@H](CCCCN)C(=O)N[C@@H](Cc2ccc(O)cc2)C(=O)N[C@H](C(=O)N[C@@H](Cc2ccccc2)C(N)=O)C(C)C)NC(=O)[C@H](Cc2c[nH]c4ccccc24)NC(=O)[C@H](CCCCN)NC(=O)[C@H](Cc2cccc4ccccc24)NC(=O)[C@H]([C@@H](C)O)NC(=O)[C@H](CCCNC(=N)N)NC(=O)[C@H](CO)NC3=O)NC(=O)[C@H](CCCCN)NC(=O)[C@H](CC(=O)O)NC(=O)[C@H](CC(N)=O)NC(=O)[C@H](CC(=O)O)NC(=O)[C@@H]2CCCN2C1=O (H-DCLGFMRKCIPDNDKCCRPNLVCSRT[1Nal]KWCKYVF-NH2; disulfide 2-17, 9-23, 16-30) | 250 | 900
CC[C@H](C)[C@@H]1NC(=O)[C@@H]2CSSC[C@@H]3NC(=O)[C@H](C(C)C)NC(=O)[C@H](CC(C)C)NC(=O)[C@H](CC(N)=O)NC(=O)[C@@H]4CCCN4C(=O)[C@H](CCCNC(=N)N)NC(=O)[C@H](CSSC[C@H](NC(=O)[C@@H](N)Cc4cccc5ccccc45)C(=O)N[C@@H](CC(C)C)C(=O)NCC(=O)N[C@@H](Cc4ccccc4)C(=O)N[C@@H](CCSC)C(=O)N[C@@H](CCCNC(=N)N)C(=O)N[C@@H](CCCCN)C(=O)N2)NC(=O)[C@H](CSSC[C@@H](C(=O)N[C@@H](CCCCN)C(=O)N[C@@H](Cc2ccc(O)cc2)C(=O)N[C@H](C(=O)N[C@@H](Cc2ccccc2)C(N)=O)C(C)C)NC(=O)[C@H](Cc2c[nH]c4ccccc24)NC(=O)[C@H](CCCCN)NC(=O)[C@H](Cc2c[nH]cn2)NC(=O)[C@H]([C@@H](C)O)NC(=O)[C@H](CCCNC(=N)N)NC(=O)[C@H](CO)NC3=O)NC(=O)[C@H](CCCCN)NC(=O)[C@H](CC(=O)O)NC(=O)[C@H](CC(N)=O)NC(=O)[C@H](CC(=O)O)NC(=O)[C@@H]2CCCN2C1=O (H-[1Nal]CLGFMRKCIPDNDKCCRPNLVCSRTHKWCKYVF-NH2; disulfide 2-17, 9-23, 16-30) | 100 | > 5000
CC[C@H](C)[C@@H]1NC(=O)[C@H]2CSSC[C@H]3NC(=O)[C@H](C(C)C)NC(=O)[C@H](CC(C)C)NC(=O)[C@H](CC(N)=O)NC(=O)[C@@H]4CCCN4C(=O)[C@H](CCCNC(=N)N)NC(=O)[C@H](CSSC[C@H](NC(=O)[C@@H](N)CC(=O)O)C(=O)N[C@@H](CC(C)C)C(=O)NCC(=O)N[C@@H](Cc4ccccc4)C(=O)N[C@@H](CCSC)C(=O)N[C@@H](CCCNC(=N)N)C(=O)N[C@@H](CCCCN)C(=O)N2)NC(=O)[C@@H](CSSC[C@@H](C(=O)N[C@@H](C)C(=O)N[C@@H](Cc2ccc(O)cc2)C(=O)N[C@H](C(=O)N[C@@H](Cc2ccccc2)C(N)=O)C(C)C)NC(=O)[C@H](Cc2c[nH]c4ccccc24)NC(=O)[C@H](CCCCN)NC(=O)[C@H](Cc2cnc[nH]2)NC(=O)[C@H]([C@@H](C)O)NC(=O)[C@H](CCCNC(=N)N)NC(=O)[C@H](CO)NC3=O)NC(=O)[C@H](CCCCN)NC(=O)[C@H](CC(=O)O)NC(=O)[C@H](CC(N)=O)NC(=O)[C@H](CC(=O)O)NC(=O)[C@@H]2CCCN2C1=O | > 5000 | > 5000
CC[C@H](C)[C@@H]1NC(=O)[C@@H]2CSSC[C@@H]3NC(=O)[C@H](C(C)C)NC(=O)[C@H](CC(C)C)NC(=O)[C@H](CC(N)=O)NC(=O)[C@@H]4CCCN4C(=O)[C@H](CCCNC(=N)N)NC(=O)[C@H](CSSC[C@H](NC(=O)[C@@H](N)CC(=O)O)C(=O)N[C@@H](CC(C)C)C(=O)NCC(=O)N[C@@H](Cc4ccccc4)C(=O)N[C@@H](CCSC)C(=O)N[C@@H](CCCNC(=N)N)C(=O)N[C@@H](CCCCN)C(=O)N2)NC(=O)[C@H](CSSC[C@@H](C(=O)N[C@@H](CCCCN)C(=O)N[C@@H](Cc2ccc(O)cc2)C(=O)N[C@H](C(=O)N[C@@H](Cc2ccccc2)C(N)=O)C(C)C)NC(=O)[C@H](Cc2c[nH]c4ccccc24)NC(=O)[C@H](CCCCN)NC(=O)[C@H](CCC(=O)O)NC(=O)[C@H]([C@@H](C)O)NC(=O)[C@H](CCCNC(=N)N)NC(=O)[C@H](CO)NC3=O)NC(=O)[C@H](CCCCN)NC(=O)[C@H](CC(=O)O)NC(=O)[C@H](CC(N)=O)NC(=O)[C@H](CC(=O)O)NC(=O)[C@@H]2CCCN2C1=O (H-DCLGFMRKCIPDNDKCCRPNLVCSRTEKWCKYVF-NH2; disulfide 2-17, 9-23, 16-30) | > 5000 | > 5000
